ChEMBL document CHEMBL1154713, “Molecular iodine promoted synthesis of new pyrazolo[3,4-d]pyrimidine derivatives as potential antibacterial agents” (2010)

Key:
Type in all cases: functional
[1] = tested on: Staphylococcus aureus; test: Antibacterial activity against Staphylococcus aureus PTCC 1074 at 100 ug/ml after 24 hrs by disk diffusion sensitivity assay; details: PTCC 1074, 24 h, read-out: IZ
Method in brief: (§1)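 Disc diffusion on Mueller–Hinton agar poured 5 mm deep, swabbed with 1.2 × 10⁸ CFU/mL bacterial suspension (0.5 McFarland). Compounds dissolved in DMF, diluted with ethanol to 100–600 µg/mL solutions, loaded onto 6.25 mm filter-paper discs. Discs placed in triplicate, incubated 24 h at 37 °C. Average inhibition zone reported, maximum across concentrations shown. Streptomycin used as standard.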

[2] = Antibacterial activity against Escherichia coli HB101 BA 7601C at 100 ug/ml after 24 hrs by disk diffusion sensitivity assay; details: read-out: IZ; method in brief: as §1
[3] = tested on: Bacillus subtilis; test: Antibacterial activity against Bacillus subtilis PTCC 1365 at 100 ug/ml after 24 hrs by disk diffusion sensitivity assay; details: PTCC 1365, 24 h, read-out: IZ; method in brief: as §1
[4] = tested on: Pseudomonas aeruginosa; test: Antibacterial activity against Pseudomonas aeruginosa PTCC 1431 at 100 ug/ml after 24 hrs by disk diffusion sensitivity assay; details: PTCC 1431, 24 h, read-out: IZ; method in brief: as §1
[5] = tested on: Pseudomonas aeruginosa; test: Antibacterial activity against Pseudomonas aeruginosa PTCC 1431 at 500 ug/ml after 24 hrs by disk diffusion sensitivity assay; details: PTCC 1431, 24 h, read-out: IZ; method in brief: as §1
[6] = tested on: Staphylococcus aureus; test: Antibacterial activity against Staphylococcus aureus PTCC 1074 at 500 ug/ml after 24 hrs by disk diffusion sensitivity assay; details: PTCC 1074, 24 h, read-out: IZ; method in brief: as §1
[7] = tested on: Bacillus subtilis; test: Antibacterial activity against Bacillus subtilis PTCC 1365 at 500 ug/ml after 24 hrs by disk diffusion sensitivity assay; details: PTCC 1365, 24 h, read-out: IZ; method in brief: as §1
[8] = Antibacterial activity against Escherichia coli HB101 BA 7601C at 500 ug/ml after 24 hrs by disk diffusion sensitivity assay; details: read-out: IZ; method in brief: as §1
[9] = tested on: Staphylococcus aureus; test: Antibacterial activity against Staphylococcus aureus PTCC 1074 at 400 ug/ml after 24 hrs by disk diffusion sensitivity assay; details: PTCC 1074, 24 h, read-out: IZ; method in brief: as §1
[10] = Antibacterial activity against Escherichia coli HB101 BA 7601C at 400 ug/ml after 24 hrs by disk diffusion sensitivity assay; details: read-out: IZ; method in brief: as §1
[11] = tested on: Pseudomonas aeruginosa; test: Antibacterial activity against Pseudomonas aeruginosa PTCC 1431 at 400 ug/ml after 24 hrs by disk diffusion sensitivity assay; details: PTCC 1431, 24 h, read-out: IZ; method in brief: as §1
[12] = tested on: Bacillus subtilis; test: Antibacterial activity against Bacillus subtilis PTCC 1365 at 400 ug/ml after 24 hrs by disk diffusion sensitivity assay; details: PTCC 1365, 24 h, read-out: IZ; method in brief: as §1
[13] = tested on: Bacillus subtilis; test: Antibacterial activity against Bacillus subtilis PTCC 1365 at 200 ug/ml after 24 hrs by disk diffusion sensitivity assay; details: PTCC 1365, 24 h, read-out: IZ; method in brief: as §1
[14] = Antibacterial activity against Escherichia coli HB101 BA 7601C at 200 ug/ml after 24 hrs by disk diffusion sensitivity assay; details: read-out: IZ; method in brief: as §1
[15] = tested on: Staphylococcus aureus; test: Antibacterial activity against Staphylococcus aureus PTCC 1074 at 200 ug/ml after 24 hrs by disk diffusion sensitivity assay; details: PTCC 1074, 24 h, read-out: IZ; method in brief: as §1
[16] = tested on: Pseudomonas aeruginosa; test: Antibacterial activity against Pseudomonas aeruginosa PTCC 1431 at 200 ug/ml after 24 hrs by disk diffusion sensitivity assay; details: PTCC 1431, 24 h, read-out: IZ; method in brief: as §1
[17] = tested on: Pseudomonas aeruginosa; test: Antibacterial activity against Pseudomonas aeruginosa PTCC 1431 at 10 ug/ml after 24 hrs by disk diffusion sensitivity assay; details: PTCC 1431, 24 h, read-out: IZ
[18] = Antibacterial activity against Escherichia coli HB101 BA 7601C at 10 ug/ml after 24 hrs by disk diffusion sensitivity assay; details: read-out: IZ
[19] = tested on: Staphylococcus aureus; test: Antibacterial activity against Staphylococcus aureus PTCC 1074 at 10 ug/ml after 24 hrs by disk diffusion sensitivity assay; details: PTCC 1074, 24 h, read-out: IZ
[20] = tested on: Bacillus subtilis; test: Antibacterial activity against Bacillus subtilis PTCC 1365 at 10 ug/ml after 24 hrs by disk diffusion sensitivity assay; details: PTCC 1365, 24 h, read-out: IZ
[21] = tested on: Bacillus subtilis; test: Antibacterial activity against Bacillus subtilis PTCC 1365 at 300 ug/ml after 24 hrs by disk diffusion sensitivity assay; details: PTCC 1365, 24 h, read-out: IZ; method in brief: as §1
[22] = Antibacterial activity against Escherichia coli HB101 BA 7601C at 300 ug/ml after 24 hrs by disk diffusion sensitivity assay; details: read-out: IZ; method in brief: as §1
[23] = tested on: Pseudomonas aeruginosa; test: Antibacterial activity against Pseudomonas aeruginosa PTCC 1431 at 300 ug/ml after 24 hrs by disk diffusion sensitivity assay; details: PTCC 1431, 24 h, read-out: IZ; method in brief: as §1
[24] = tested on: Staphylococcus aureus; test: Antibacterial activity against Staphylococcus aureus PTCC 1074 at 300 ug/ml after 24 hrs by disk diffusion sensitivity assay; details: PTCC 1074, 24 h, read-out: IZ; method in brief: as §1

COc1ccc(-c2nc3c(cnn3-c3ccc([N+](=O)[O-])cc3[N+](=O)[O-])c(=O)[nH]2)cc1
zone of inhibition at 100 µg/mL [1]: 10 mm | zone of inhibition at 100 µg/mL [2]: 9.5 mm | zone of inhibition at 100 µg/mL [3]: 10 mm | zone of inhibition at 100 µg/mL [4]: 12.5 mm

O=c1[nH]c(-c2ccccc2O)nc2c1cnn2-c1ccc([N+](=O)[O-])cc1[N+](=O)[O-]
zone of inhibition at 500 µg/mL [5]: 16 mm | zone of inhibition at 500 µg/mL [6]: 9 mm | zone of inhibition at 500 µg/mL [7]: 9 mm | zone of inhibition at 500 µg/mL [8]: 7 mm

O=c1[nH]c(-c2cccc([N+](=O)[O-])c2)nc2c1cnn2-c1ccc([N+](=O)[O-])cc1[N+](=O)[O-]
zone of inhibition at 400 µg/mL [9]: 15 mm | zone of inhibition at 400 µg/mL [10]: 8 mm | zone of inhibition at 400 µg/mL [11]: 9 mm | zone of inhibition at 400 µg/mL [12]: 11 mm

Cc1ccc(-c2nc3c(cnn3-c3ccc([N+](=O)[O-])cc3[N+](=O)[O-])c(=O)[nH]2)cc1
zone of inhibition at 200 µg/mL [13]: 9 mm | zone of inhibition at 200 µg/mL [14]: 9 mm | zone of inhibition at 200 µg/mL [15]: 13 mm | zone of inhibition at 200 µg/mL [16]: 7.5 mm

COc1cccc(-c2nc3c(cnn3-c3ccc([N+](=O)[O-])cc3[N+](=O)[O-])c(=O)[nH]2)c1
zone of inhibition at 100 µg/mL [1]: 9 mm | zone of inhibition at 100 µg/mL [2]: 11.5 mm | zone of inhibition at 100 µg/mL [3]: 8 mm | zone of inhibition at 100 µg/mL [4]: 12.5 mm

O=c1[nH]c(-c2ccc(Cl)cc2)nc2c1cnn2-c1ccc([N+](=O)[O-])cc1[N+](=O)[O-]
zone of inhibition at 400 µg/mL [9]: 8.5 mm | zone of inhibition at 400 µg/mL [10]: 10.5 mm | zone of inhibition at 400 µg/mL [11]: 8 mm | zone of inhibition at 400 µg/mL [12]: 15 mm

CN[C@@H]1[C@H](O[C@H]2[C@H](O[C@H]3[C@H](O)[C@@H](O)[C@H](N=C(N)N)[C@@H](O)[C@@H]3N=C(N)N)O[C@@H](C)[C@]2(O)C=O)O[C@@H](CO)[C@H](O)[C@H]1O [STREPTOMYCIN]
zone of inhibition at 10 µg/mL [17]: 10 mm | zone of inhibition at 10 µg/mL [18]: 17 mm | zone of inhibition at 10 µg/mL [19]: 15 mm | zone of inhibition at 10 µg/mL [20]: 10 mm

O=c1[nH]c(-c2ccccc2)nc2c1cnn2-c1ccc([N+](=O)[O-])cc1[N+](=O)[O-]
zone of inhibition at 400 µg/mL [9]: 9 mm | zone of inhibition at 400 µg/mL [10]: 15 mm | zone of inhibition at 400 µg/mL [11]: 9.5 mm | zone of inhibition at 400 µg/mL [12]: 10 mm

O=c1[nH]c(-c2ccc([N+](=O)[O-])cc2)nc2c1cnn2-c1ccc([N+](=O)[O-])cc1[N+](=O)[O-]
zone of inhibition at 300 µg/mL [21]: 9 mm | zone of inhibition at 300 µg/mL [22]: 9 mm | zone of inhibition at 300 µg/mL [23]: 13.5 mm | zone of inhibition at 300 µg/mL [24]: 8.5 mm

O=c1[nH]c(-c2cccc(O)c2)nc2c1cnn2-c1ccc([N+](=O)[O-])cc1[N+](=O)[O-]
zone of inhibition at 500 µg/mL [5]: 9.5 mm | zone of inhibition at 500 µg/mL [6]: 16 mm | zone of inhibition at 500 µg/mL [7]: 12 mm | zone of inhibition at 500 µg/mL [8]: 12 mm

O=c1[nH]c(-c2ccc(Br)cc2)nc2c1cnn2-c1ccc([N+](=O)[O-])cc1[N+](=O)[O-]
zone of inhibition at 100 µg/mL [1]: 9 mm | zone of inhibition at 100 µg/mL [2]: 17 mm | zone of inhibition at 100 µg/mL [3]: 9 mm | zone of inhibition at 100 µg/mL [4]: 10 mm
